From ChEMBL document CHEMBL2034893, “Selective inhibition of human type-5 17β-hydroxysteroid dehydrogenase (AKR1C3) by baccharin, a component of Brazilian propolis” (J Nat Prod, 2012) come the findings set out here.

Assay [1] has as its target T1, Aldo-keto reductase family 1 member C3 (Homo sapiens, UniProt P42330). Kind of assay: Inhibition of human recombinant AKR1C3 expressed in Escherichia coli JM109 cells using S-tetralol as substrate at 100 uM by fluorometry.
The target in assay [2] is T2, Aldo-keto reductase family 1 member C1 (Homo sapiens, UniProt Q04828). Kind of assay: Inhibition of AKR1C1-mediated progesterone reduction in human A549 cells at 0.2 to 5 uM incubated for 2 hrs prior to substrate addition measured after 6 hrs by LC/MS analysis. The format is cell-based. The gist of the method:
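A549 cells were grown in DMEM with 10% FBS at 37 °C under 5% CO2. They were pretreated 2 h with inhibitor in serum-free medium, then given 30 μM progesterone for 6 h. Medium steroids were extracted twice with ethyl acetate. Progesterone and 20α-hydroxyprogesterone were quantified by LC/MS (chiral column, total-ion monitoring). Percent inhibition of reduction is the mean of two independent experiments.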

For assay [3], the target named is T1, Aldo-keto reductase family 1 member C3. Kind of assay: Inhibition of human recombinant AKR1C3 expressed in Escherichia coli JM109 cells using S-tetralol as substrate by fluorometry.
Assay [4] has the same target. Kind of assay: Competitive inhibition of human recombinant AKR1C3 expressed in Escherichia coli JM109 cells using S-tetralol as substrate by fluorometry. The gist of the method: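 Recombinant enzymes (wild-type or mutant) were expressed in E. coli JM109 and purified to homogeneity. Activity was NADP+-linked S-tetralol oxidation at 25 °C in 0.1 M potassium phosphate, pH 7.4, with saturating 0.25 mM NADP+ and five S-tetralol levels (0.33−2 mM). NADPH fluorescence was read at ex 340/em 455 nm. Ki is the mean ± SD of at least three determinations.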

Assay [5] has the same target. Kind of assay: Noncompetitive inhibition of human recombinant AKR1C3 expressed in Escherichia coli JM109 cells using S-tetralol as substrate by fluorometry in presence of NADP+.
Assay [6] concerns PC-3. Kind of assay: Growth inhibition of human PC3 cells overexpressing AKR1C3 at 50 uM after 72 hrs by MTT assay relative to untreated control. The class given is functional. The settings on record: PC-3, 72 h, read-out: GI. (In general: Tetrazolium assays rely on reduction of a dye to a coloured formazan, in cell work by metabolically active cells.)
Assay [7] relates to PC-3. Kind of assay: Growth inhibition of human PC3 cells at 50 uM after 72 hrs by MTT assay relative to untreated control. The class given is functional. The settings on record: PC-3, 72 h, read-out: GI.
Assay [8] concerns the target T2, Aldo-keto reductase family 1 member C1. Kind of assay: Inhibition of human recombinant GST-tagged AKR1C1 expressed in Escherichia coli using S-tetralol as substrate by fluorometry. In outline:
(§1)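 Purified recombinant enzyme was assayed at 25 °C in 0.1 M potassium phosphate, pH 7.4, with 0.25 mM NADP+ and S-tetralol (0.1 mM for AKR1C1, 1 mM for AKR1C4). The rate of NADPH fluorescence increase was read at ex 340/em 455 nm. IC50 is the mean ± SD of at least three determinations.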

In assay [9] the target is Aldo-keto reductase family 1 member C2 (Homo sapiens, UniProt P52895). Kind of assay: Inhibition of human recombinant AKR1C2 expressed in Escherichia coli using S-tetralol as substrate by fluorometry.
Chain of Aldo-keto reductase family 1 member C2 (P52895 whole entry): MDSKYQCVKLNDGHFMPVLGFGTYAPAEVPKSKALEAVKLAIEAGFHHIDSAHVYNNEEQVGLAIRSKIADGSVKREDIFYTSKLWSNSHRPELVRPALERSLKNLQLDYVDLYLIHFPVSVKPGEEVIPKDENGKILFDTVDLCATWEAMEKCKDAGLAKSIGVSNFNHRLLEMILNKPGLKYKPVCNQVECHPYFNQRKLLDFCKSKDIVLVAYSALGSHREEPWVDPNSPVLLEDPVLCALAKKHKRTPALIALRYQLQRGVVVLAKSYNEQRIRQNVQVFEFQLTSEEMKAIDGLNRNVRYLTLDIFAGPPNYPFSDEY
Assay [10] concerns the target Aldo-keto reductase family 1 member C4 (Homo sapiens, UniProt P17516). Kind of assay: Inhibition of human recombinant GST-tagged AKR1C4 expressed in Escherichia coli using S-tetralol as substrate by fluorometry. In outline: as §1
The target of assay [11] is T1, Aldo-keto reductase family 1 member C3. Kind of assay: Inhibition of human AKR1C3 using S-(+)-1,2,3,4-tetrahydro-1-naphthol as substrate. The gist of the method:
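Recombinant human AKR1C3, purified to homogeneity. NADP+-linked S-tetralol oxidation at 25 °C in 0.1 M potassium phosphate pH 7.4 with 0.25 mM NADP+ and 1 mM S-tetralol. Rate followed by NADPH fluorescence (excitation 340 nm, emission 455 nm). IC50 given as mean ± SD of at least three determinations.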

The source made the active and inactive calls. The rule behind the calls is not given here.

T2 sequence (Q04828 whole entry): as the sequence (P52895 whole entry) above, with V38T, H47R, V54L, S87C, M151V, H170R, L172Q counted along it
T1 sequence (P42330 whole entry): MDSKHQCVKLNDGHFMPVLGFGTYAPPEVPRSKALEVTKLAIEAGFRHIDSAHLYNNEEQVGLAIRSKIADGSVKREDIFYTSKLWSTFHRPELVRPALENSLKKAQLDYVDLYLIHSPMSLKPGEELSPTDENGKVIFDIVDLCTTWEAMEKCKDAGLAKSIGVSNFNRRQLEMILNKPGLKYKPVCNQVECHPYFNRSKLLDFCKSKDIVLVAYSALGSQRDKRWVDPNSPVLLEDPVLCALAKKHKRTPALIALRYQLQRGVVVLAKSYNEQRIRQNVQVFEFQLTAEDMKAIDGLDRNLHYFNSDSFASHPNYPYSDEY
Chain of Aldo-keto reductase family 1 member C4 (P17516 whole entry): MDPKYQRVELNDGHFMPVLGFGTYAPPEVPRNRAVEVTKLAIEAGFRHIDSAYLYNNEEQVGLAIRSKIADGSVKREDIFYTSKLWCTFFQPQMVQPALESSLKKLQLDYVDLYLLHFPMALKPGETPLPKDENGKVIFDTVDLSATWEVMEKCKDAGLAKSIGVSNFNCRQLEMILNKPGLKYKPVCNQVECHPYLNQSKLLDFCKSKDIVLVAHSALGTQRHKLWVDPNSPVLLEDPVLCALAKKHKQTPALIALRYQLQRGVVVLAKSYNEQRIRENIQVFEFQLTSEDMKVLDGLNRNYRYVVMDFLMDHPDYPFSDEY

The inhibition is how much of the control response was suppressed. Take `O=C(O)/C=C/c1ccc(O)c(O)c1`: the inhibition in assay [1] was determined as 36%.

For `O=C(O)/C=C/c1ccc(O)cc1`, in assay [1], the inhibition was determined as 22%.

For `O=C(O)c1cc(-c2ccccc2)cc(Br)c1O`, the inhibition entry in [2] was “Active”.

As a reminder, the IC50 is the point on the concentration scale where inhibition reaches its midpoint. Broadly, the Ki is the dissociation constant of the complex between target and ligand, obtained from inhibition or displacement. Consider `CC(C)=CCc1cc(/C=C/C(=O)O)cc(CC=C(C)C)c1O` [ARTEPILLIN], for which the IC50 in assay [3] is 1 µM. Further, the Ki in [4] and in [5] was 0.68 µM throughout.

For the compound `CC(C)=CCc1cc(/C=C/C(=O)O)ccc1OC(=O)CCc1ccccc1` [BACCHARIN], the inhibition of growth at 50 µM in the assay with PC-3 [6] was found to be 43%; in the assay with PC-3 [7] it was 35%.

Take `O=C(/C=C/c1ccc(O)c(O)c1)OCCc1ccccc1` [CAFFEIC ACID PHENETHYL ESTER]: the IC50 in assay [8] was found to be 13 µM; in [9] it was 6 µM; in assay [3], 1.7 µM; in assay [10], 2.3 µM.

For the compound `COc1ccc2c(c1)c(CC(=O)O)c(C)n2C(=O)c1ccc(Cl)cc1` [INDOMETHACIN], the 50% inhibitory concentration (IC50) in assay [8] turned out to be 130 µM; in assay [9], 75 µM; in assay [10], 54 µM.

In turn, `Cc1c(Cl)cccc1Nc1ccccc1C(=O)O` [TOLFENAMIC ACID] had a Ki in assay [11] of 0.008 µM.
